Results from ChEMBL document CHEMBL4513216, “Probing the Open Global Health Chemical Diversity Library for Multistage-Active Starting Points for Next-Generation Antimalarials” (ACS Infect Dis, 2020).

Experiment: Toxicity liver stage against HepG2, at 10uM
Assay type: cell-based
Set-up: test concentration 10 uM, cell line HepG2-A16-CD81EGFP
Conditions: human, HepG2-A16-CD81EGFP cells; read-out: INHIBITION
How it was run: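 Uninfected HepG2-A16-CD81EGFP cells, 3 × 10^3 per well, 1536-well, plated on prespotted compound at 10 μM final, parasite-free screening media added to match infected plates; puromycin 10 μM positive, DMSO 0.5% negative; run in parallel with 48 h PbLuc assay at 37 °C, 5% CO2; viability by CellTiter-Glo luminescence, normalized to controls.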

In the case of `CC1CCN(C[C@H]2CN3CC[C@H]2C[C@@H]3CNC(=O)Nc2ccsc2)CC1`, the cytotoxicity at 10 µM was 2.95%.

With `CC(C)C1SCC(=O)Nc2c1cnn2-c1ccc(Cl)cc1` (stereo unspecified) the cytotoxicity at 10 µM was 47%.

Compound `CC(C)Nc1nc2c(c(NC3CC3)n1)CN(C(=O)c1ccsc1)CC2` has a cytotoxicity at 10 µM of -27.2%.

With `Cn1nc(CN2CCCCC2)c2c1CN(C(=O)Nc1cccc(F)c1)C2` the cytotoxicity at 10 µM was 5.68%.

Work on `CCS(=O)(=O)N1CCc2ncnc(OC)c2CC1` yielded a cytotoxicity at 10 µM of 6.93%.

`Cc1[nH]/c(=N\C(=O)c2csc(NC3CC3)n2)sc1C` showed a cytotoxicity at 10 µM of 37.4%.

`CC(Cn1cc(Br)cn1)C(=O)Nc1ccc(Br)cn1` (stereo unspecified) showed a cytotoxicity at 10 µM of 73.3%.

`Cc1ccc(NC(C)(C)c2nnnn2-c2ccc(Cl)cc2)c(C)c1` showed a cytotoxicity at 10 µM of 55.4%.

Work on `CCc1noc(C2CCCCN2C(=O)c2cc(C)oc2C)n1` (stereo unspecified) yielded a cytotoxicity at 10 µM of 8.57%.

In the case of `Cc1ccnn1CCCNC(=O)C1CCN(S(C)(=O)=O)CC1`, the cytotoxicity at 10 µM was 3.63%.

`CCN(CC)C(=O)CN1CCC2(C=Cc3cc(Cl)c(C)cc3O2)CC1` showed a cytotoxicity at 10 µM of -3.02%.

In the case of `Cc1cc(Cc2cccc(C(F)(F)F)c2)cc(C2CCCNC2)n1` (stereo unspecified), the cytotoxicity at 10 µM was -2.34%.

In the case of `CCCN(C(=O)c1cccnc1)c1nc2c(s1)CCc1c-2cnn1C`, the cytotoxicity at 10 µM was 5.05%.

In the case of `CNc1cccc(C2CCCN(C(=O)Cc3ccccc3)C2)n1` (stereo unspecified), the cytotoxicity at 10 µM was -6.5%.

In the case of `CCc1ccc(C(=O)N2CC[C@H](Oc3cccnc3C)[C@@H](O)CC2)cc1`, the cytotoxicity at 10 µM was 8.24%.

`Cc1ccc(Nc2nccc(C3CCCN(CC(=O)N(C)C)C3)n2)nc1` (stereo unspecified) gave a cytotoxicity at 10 µM of -2.09%.

For `CC(C)c1nc2n(n1)CC(Nc1ncnc3ccccc13)CC2` (stereo unspecified), the cytotoxicity at 10 µM was -0.95%.

With `CC(C)(C)CN(CCC#N)C(=O)c1cccc(CC#N)c1` the cytotoxicity at 10 µM was 7.05%.

For `CC(c1nc(-c2ccccc2)no1)N1CCc2c(ncn2C2CC2)C1` (stereo unspecified), the cytotoxicity at 10 µM was 7.12%.

In the case of `CN(CCc1ccncc1)CCc1nccs1`, the cytotoxicity at 10 µM was 1.8%.

`COCC1CCN(c2ccnc3ccsc23)C1` (stereo unspecified) gave a cytotoxicity at 10 µM of 6.24%.

`CC(C)(C)n1ncc(NCC(O)c2ccccc2)c(Cl)c1=O` (stereo unspecified) showed a cytotoxicity at 10 µM of 46.6%.

`NC(=O)c1ccc(N2CCN(Cc3ccc(F)cc3Cl)CC2)nn1` showed a cytotoxicity at 10 µM of 62.6%.

`CC(C)Cn1ncc(C(=O)NS(=O)(=O)c2ccccc2)c1C1CC1` gave a cytotoxicity at 10 µM of 2.35%.

Work on `CSCc1cc(F)ccc1CNC(=O)N1CCCC(CO)C1` (stereo unspecified) yielded a cytotoxicity at 10 µM of 10.3%.

In the case of `COc1cc(C)sc1C(=O)NCCC(=O)N(C)c1ccccc1`, the cytotoxicity at 10 µM was -1.41%.

In the case of `Cc1ccc(S(=O)(=O)N2CCN(CCCn3ccnc3)CC2)cc1`, the cytotoxicity at 10 µM was -13.5%.

For `CC(C)(C)SCC(=O)NCCc1csc(N2CCCC2)n1`, the cytotoxicity at 10 µM was 8.74%.

Compound `Cn1cc(-c2csc(N3CCCCCC3)n2)cn1` has a cytotoxicity at 10 µM of 4.22%.

Work on `NC(=O)c1ccc(N2CCCCC2)c(NC(=O)c2cc(Br)ccc2Cl)c1` yielded a cytotoxicity at 10 µM of 59.6%.

In the case of `CC(C)(C)c1nc(CNC2CCCN(c3cccnn3)C2)no1` (stereo unspecified), the cytotoxicity at 10 µM was 4.93%.

For `Cc1nc(C)c(C)c(N2CCC(NCCOc3ccccc3)CC2)n1`, the cytotoxicity at 10 µM was -1.45%.

Compound `COCCN(C)c1ccc(NCc2ccsc2)nc1` has a cytotoxicity at 10 µM of -5.2%.

For `O=C(C[S+]([O-])Cc1ccc(F)cc1)N1CCc2sccc2C1` (stereo unspecified), the cytotoxicity at 10 µM was -3.86%.

Work on `COc1cc(CNc2nncs2)cc(OC)c1OC` yielded a cytotoxicity at 10 µM of 18.7%.

For `CN(C)S(=O)(=O)c1ccc(CNc2ccc(Cl)cn2)cc1`, the cytotoxicity at 10 µM was 7.25%.

Compound `CCCN(CCc1ccccn1)C(=O)Cn1cc(C)cn1` has a cytotoxicity at 10 µM of -9.22%.

Work on `COc1ccccc1C1(CNc2snc(Cl)c2C#N)CCCC1` yielded a cytotoxicity at 10 µM of 31.6%.

In the case of `O=C(NC1CCN(CC2CC2)C1)c1ccc(N2CCC(O)CC2)cc1` (stereo unspecified), the cytotoxicity at 10 µM was -11.8%.

`NC(=O)c1nc2c(s1)CCN(C(=O)Nc1cccc(Cl)c1)CC2` gave a cytotoxicity at 10 µM of 6.64%.

In the case of `CCOCC1CN(C(=O)c2ccco2)Cc2cnn(CC)c21` (stereo unspecified), the cytotoxicity at 10 µM was -69%.

`CC(C)CC(=O)N1CC(=O)c2sc(Nc3ccc(C#N)cc3)nc2C1` showed a cytotoxicity at 10 µM of -0.279%.

In the case of `CNc1cc(C)nc(NC2CCCN(C3Cc4ccccc4C3)C2)n1` (stereo unspecified), the cytotoxicity at 10 µM was 0.403%.

Compound `c1ccc(OCc2noc(CN3CCC(N4CCSCC4)CC3)n2)cc1` has a cytotoxicity at 10 µM of -6.95%.

Compound `NC1CCCCN(Cc2cc(-c3ccccc3OC(F)(F)F)no2)C1` (stereo unspecified) has a cytotoxicity at 10 µM of -4.52%.

Compound `CCNc1ncc(C(=O)NC2CCc3ccccc3C2)cn1` (stereo unspecified) has a cytotoxicity at 10 µM of 82.6%.

Work on `CCc1cc(N2CCN(c3ccc(Cl)cn3)CC2)n2nccc2n1` yielded a cytotoxicity at 10 µM of 23.1%.

With `CC(C)c1ccc(CN2C(=O)C3(CCNCC3)Nc3ccccc32)cc1` the cytotoxicity at 10 µM was -9.81%.

Work on `CC(=O)N1CCc2c(nc(N(C)C)nc2NC(C)Cc2cccs2)C1` (stereo unspecified) yielded a cytotoxicity at 10 µM of -42.9%.

In the case of `COc1cccc(CCC2CCCN(C(=O)c3cnccn3)C2)c1` (stereo unspecified), the cytotoxicity at 10 µM was 13.7%.

With `CN(C)CCNc1ccc(-c2nc(-c3ccccc3F)no2)cn1` the cytotoxicity at 10 µM was 9.34%.

Work on `Fc1cc(Oc2ccc(C(F)(F)F)cn2)cc(F)c1CN1CCCC1` yielded a cytotoxicity at 10 µM of 24%.

`O=C1N(CC2CC2)CCCC1(O)CN1CCc2[nH]ncc2C1` (stereo unspecified) gave a cytotoxicity at 10 µM of -2.2%.

For `CC(C)c1cc(NC2CCCN(C(=O)c3cccs3)C2)ncn1` (stereo unspecified), the cytotoxicity at 10 µM was -7.55%.

With `Cc1nc(CN(C)C)cc(N2CCCC(COc3ccc(F)cc3)C2)n1` (stereo unspecified) the cytotoxicity at 10 µM was -7.4%.

In the case of `Cc1nonc1CN(C)c1nc(-c2cccnc2)nc2c1CCNC2`, the cytotoxicity at 10 µM was 4.05%.

Compound `CCNC(=O)[C@@H]1C[C@@H](N)CN1Cc1ccc(Sc2ccc(C)cc2)o1` has a cytotoxicity at 10 µM of -53.4%.

`COc1cc(N(C)Cc2cccc(-n3cccn3)c2)nc(N)n1` gave a cytotoxicity at 10 µM of 49.1%.

With `CCNc1ccnc(N2Cc3cnn(Cc4ccc(F)cc4)c3C2)n1` the cytotoxicity at 10 µM was 10%.

For `O=C(c1cc(-c2cn[nH]c2)nc2cc(F)ccc12)N1CCS(=O)(=O)CC1`, the cytotoxicity at 10 µM was 0.141%.

Compound `Cc1cc(C(=O)N2CCOC(c3ccc(Cl)c(Cl)c3)C2)[nH]n1` (stereo unspecified) has a cytotoxicity at 10 µM of 4.55%.

With `Cc1ccccc1N1CCCN(c2ccncn2)CC1` the cytotoxicity at 10 µM was 24.9%.

Work on `Cc1c[nH]c(CN2CCOC(c3ccc(Cl)cc3)C2)c(C)c1=O` (stereo unspecified) yielded a cytotoxicity at 10 µM of 13.4%.

With `Cc1ccc(Cl)cc1C(=O)N1CCC2(CC1)c1ccccc1[C@@H](N)[C@@H]2O` the cytotoxicity at 10 µM was -13.8%.

For `O=C1CC[C@H]2CN(Cc3ccc(Cl)s3)CC[C@H]2N1CCc1c[nH]cn1`, the cytotoxicity at 10 µM was 38.5%.

Compound `Cc1cc(C)c2nc(CN3CCCC(c4cc[nH]n4)C3)cc(O)c2c1` (stereo unspecified) has a cytotoxicity at 10 µM of -3.97%.

Compound `CCn1ccnc1CN1CCCC(CO)(Cc2cccc(Cl)c2)C1` (stereo unspecified) has a cytotoxicity at 10 µM of -0.0444%.

Compound `CCS(=O)(=O)N1CCC(NC(=O)c2cc3ccccc3cc2O)CC1` has a cytotoxicity at 10 µM of -2.1%.

With `Cn1cc(NS(=O)(=O)c2ccc3c(c2)CCCC3)ccc1=O` the cytotoxicity at 10 µM was 40.7%.

Compound `COC(=O)c1ccc(N2CCN(C(=O)c3cccnc3)C(C)C2)cc1` (stereo unspecified) has a cytotoxicity at 10 µM of 4.54%.

Work on `Cc1cc(C)c(CNC(=O)N2CCCC2c2cc(C)on2)c(=O)[nH]1` (stereo unspecified) yielded a cytotoxicity at 10 µM of 1.1%.

For `O=C(NCC(=O)N1CCCc2ccccc21)c1c(O)cc(F)cc1F`, the cytotoxicity at 10 µM was 28.6%.

For `CN(C)c1ccc(CN(CCCn2ccnc2)Cc2c[nH]cn2)cc1`, the cytotoxicity at 10 µM was -1.34%.

With `CC(C)NC(=O)N1CCN(CC2CC2)CC2(CC(=O)N(C)C2)C1` (stereo unspecified) the cytotoxicity at 10 µM was -1.34%.

`Cc1cnc(N2CCCC3(CCCN3CC(=O)N(C)C)C2)nc1` (stereo unspecified) gave a cytotoxicity at 10 µM of -0.634%.

For `Fc1cccc(CN2CCOC3(COCCN(CC4CC4)C3)C2)c1` (stereo unspecified), the cytotoxicity at 10 µM was -111%.

Work on `c1ccc(OC2COC3(CCN(Cc4ccccn4)CC3)C2)cc1` (stereo unspecified) yielded a cytotoxicity at 10 µM of -69.2%.

In the case of `COCCN1CCO[C@H]2CN(C(=O)c3cccs3)C[C@H]21`, the cytotoxicity at 10 µM was 2.1%.

Work on `O=C1CC2(CCN(Cc3ccco3)C2)CN1c1ccc2c(c1)OCO2` (stereo unspecified) yielded a cytotoxicity at 10 µM of -75.9%.

In the case of `Cc1ccc(CN2Cc3nnn(C)c3C(COCc3ccccc3)C2)s1` (stereo unspecified), the cytotoxicity at 10 µM was 1.58%.

In the case of `COc1cccc(-c2ncc(CN3C[C@H]4CC[C@@H](C3)N(C)C4=O)s2)c1`, the cytotoxicity at 10 µM was 6.74%.
